Activity calls are given as the source filed them. No cut-off for these calls is given here.
Assays:
[1] = target: T1, Androgen receptor (Homo sapiens) (UniProt P10275); experiment: Antagonist activity at androgen receptor in human LNCaP cells assessed as reduction in DHT-induced PSA expression incubated for 24 hrs by RT-PCR
T1 sequence (whole entry): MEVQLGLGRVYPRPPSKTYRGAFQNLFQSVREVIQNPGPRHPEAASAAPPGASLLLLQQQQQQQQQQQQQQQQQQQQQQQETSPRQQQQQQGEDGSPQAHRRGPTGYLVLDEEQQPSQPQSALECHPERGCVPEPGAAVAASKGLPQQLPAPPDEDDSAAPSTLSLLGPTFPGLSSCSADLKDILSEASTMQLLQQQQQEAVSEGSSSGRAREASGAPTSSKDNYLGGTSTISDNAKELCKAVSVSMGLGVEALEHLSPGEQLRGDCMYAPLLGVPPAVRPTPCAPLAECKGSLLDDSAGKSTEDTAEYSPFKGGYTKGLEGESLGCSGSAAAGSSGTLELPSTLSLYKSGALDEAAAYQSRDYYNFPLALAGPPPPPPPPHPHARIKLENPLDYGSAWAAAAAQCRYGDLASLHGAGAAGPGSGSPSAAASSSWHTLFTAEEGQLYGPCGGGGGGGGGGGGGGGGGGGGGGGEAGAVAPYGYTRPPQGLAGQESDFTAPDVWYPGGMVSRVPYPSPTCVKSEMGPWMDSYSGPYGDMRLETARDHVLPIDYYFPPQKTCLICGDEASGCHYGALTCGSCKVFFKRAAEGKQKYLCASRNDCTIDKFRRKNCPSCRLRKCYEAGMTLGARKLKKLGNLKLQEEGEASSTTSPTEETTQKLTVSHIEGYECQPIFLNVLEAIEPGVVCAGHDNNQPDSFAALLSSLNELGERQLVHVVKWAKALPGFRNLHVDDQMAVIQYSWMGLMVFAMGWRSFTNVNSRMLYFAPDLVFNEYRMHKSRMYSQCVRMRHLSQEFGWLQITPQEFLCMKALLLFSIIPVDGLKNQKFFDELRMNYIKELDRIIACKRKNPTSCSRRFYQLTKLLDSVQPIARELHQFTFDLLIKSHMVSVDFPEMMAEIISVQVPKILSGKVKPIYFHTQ

[2] = target: T1, Androgen receptor (Homo sapiens); experiment: Agonist activity at androgen receptor expressed in human PC3 cells assessed as stimulation of receptor transactivation at 0.1 to 1 uM by luciferase reporter gene assay; type: functional, cell-based; conditions: PC-3
Summary of the method: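 Full-length wild-type or mutant AR plasmid transiently transfected into PC-3 cells with MMTV-luc and Renilla luciferase reporters. Cells treated with DMSO vehicle or compound at 0.1 and 1 μM, alone or with 0.1 nM DHT. Luciferase read as relative luciferase units. Run in triplicate.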

[3] = target: T1, Androgen receptor (Homo sapiens); experiment: Antagonist activity at androgen receptor in human PC3 cells assessed as increase in Maspin promoter activity at 2.5 uM by luciferase reporter gene assay; type: functional, cell-based; conditions: PC-3
Summary of the method: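 PC-3 cells were transfected with maspin-luc, with or without cotransfected AR. Cells were exposed to DMSO vehicle or compound at 2.5 and 5 μM. Luciferase activity was measured in triplicate.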

[4] = target: T1, Androgen receptor (Homo sapiens); experiment: Antagonist activity at androgen receptor in human LNCaP cells assessed as increase in Maspin protein expression at 1 to 5 uM incubated for 24 hrs by Western blotting
[5] = target: T2, Glucocorticoid receptor (Homo sapiens) (UniProt P04150); experiment: Agonist activity at glucocorticoid receptor expressed in human PC3 cells assessed as stimulation of receptor transactivation at 1 uM by luciferase reporter gene assay; type: functional, cell-based; conditions: PC-3
T2 sequence (whole entry): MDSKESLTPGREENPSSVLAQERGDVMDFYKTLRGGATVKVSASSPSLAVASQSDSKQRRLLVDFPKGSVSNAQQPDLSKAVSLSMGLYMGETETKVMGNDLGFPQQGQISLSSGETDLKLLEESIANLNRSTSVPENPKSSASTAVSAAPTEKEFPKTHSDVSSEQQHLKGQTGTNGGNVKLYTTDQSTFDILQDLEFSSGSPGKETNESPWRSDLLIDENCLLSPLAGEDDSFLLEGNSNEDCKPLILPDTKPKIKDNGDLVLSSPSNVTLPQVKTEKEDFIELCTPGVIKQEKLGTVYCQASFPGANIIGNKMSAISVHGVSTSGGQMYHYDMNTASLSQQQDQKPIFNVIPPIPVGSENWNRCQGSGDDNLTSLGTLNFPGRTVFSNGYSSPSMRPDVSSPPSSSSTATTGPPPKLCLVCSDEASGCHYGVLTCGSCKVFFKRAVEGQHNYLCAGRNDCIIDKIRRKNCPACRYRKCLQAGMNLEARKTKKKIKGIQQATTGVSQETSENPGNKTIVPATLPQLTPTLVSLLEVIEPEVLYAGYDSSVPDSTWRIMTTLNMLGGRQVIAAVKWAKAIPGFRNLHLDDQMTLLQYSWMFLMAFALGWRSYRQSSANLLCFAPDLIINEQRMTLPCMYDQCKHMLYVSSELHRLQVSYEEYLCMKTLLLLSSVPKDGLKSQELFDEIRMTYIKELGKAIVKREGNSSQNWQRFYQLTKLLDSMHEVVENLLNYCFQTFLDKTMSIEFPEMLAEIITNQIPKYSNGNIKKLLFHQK
Summary of the method: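 PC-3 cells express GR endogenously and were transfected only with the MMTV-luc reporter. Compound tested at 1 μM, alone or against transactivation induced by 10 nM dexamethasone. Read-out was luciferase reporter activity.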

Cc1coc2c1C(=O)C(=O)c1c-2ccc2c1CCCC2(C)C [TANSHINONE IIA]
Activity [1]: Dose-dependent effect | Activity [2]: inactive | Activity [3]: Active | Activity [4]: Active | Activity [5]: inactive

Source: ChEMBL document CHEMBL2163220 (J Med Chem, 2012)
